RAM inhibit: inhibitors of the yeast RAM network, primary screen, dse1pr::URA3 reporter, 5-FOA selection | S. cerevisiae dse1pr::URA3 reporter, 5-FOA growth OD615, 2 d; analog-sensitive cbk1-as2 kinase mutant strain | inhibition, % at 50 µM | hit rate 1.8% among 190,000 | AID 868, 2007;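 active = inhibition above a set limit, 3 SD over mean compound inhibition, cut at about 8.4% in these data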;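 note: 0% = DMSO-only wells with no growth and 100% = 10 µM 1-NA-PP1 full growth; inhibition rescues growth on 5-FOA so higher OD means more RAM inhibition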
ABCB1 inh: ABCB1 efflux pump inhibitors, primary screen, cell-based, multiplex, flow cytometry, ABCG2 counter-screen; AID 1326, 2008; inhibition, % at 6.6 µM; ATP-dependent translocase ABCB1 (Homo sapiens), P08183; CCRF-Adr cells, JC-1 efflux; hit rate 0.067% among 190,000; in the data active = inhibition above about 40%;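 note: 0% = vehicle and 100% = reference inhibitor; higher value means more JC-1 retained so stronger ABCB1 efflux block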
ABCG2 block: ABCG2 efflux pump inhibitors, primary screen, multiplex with ABCB1, IgMXP3 cells, flow cytometry; Broad substrate specificity ATP-binding cassette transporter ABCG2 (Homo sapiens), Q9UNQ0; inhibition, % at 6.6 µM; hit rate 0.1% among 190,000; JC-1 efflux;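 active = inhibition above 80%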;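 note: 0% = DMSO and 100% = nicardipine control wells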
Target sequence (Q9UNQ0 whole entry, looked up): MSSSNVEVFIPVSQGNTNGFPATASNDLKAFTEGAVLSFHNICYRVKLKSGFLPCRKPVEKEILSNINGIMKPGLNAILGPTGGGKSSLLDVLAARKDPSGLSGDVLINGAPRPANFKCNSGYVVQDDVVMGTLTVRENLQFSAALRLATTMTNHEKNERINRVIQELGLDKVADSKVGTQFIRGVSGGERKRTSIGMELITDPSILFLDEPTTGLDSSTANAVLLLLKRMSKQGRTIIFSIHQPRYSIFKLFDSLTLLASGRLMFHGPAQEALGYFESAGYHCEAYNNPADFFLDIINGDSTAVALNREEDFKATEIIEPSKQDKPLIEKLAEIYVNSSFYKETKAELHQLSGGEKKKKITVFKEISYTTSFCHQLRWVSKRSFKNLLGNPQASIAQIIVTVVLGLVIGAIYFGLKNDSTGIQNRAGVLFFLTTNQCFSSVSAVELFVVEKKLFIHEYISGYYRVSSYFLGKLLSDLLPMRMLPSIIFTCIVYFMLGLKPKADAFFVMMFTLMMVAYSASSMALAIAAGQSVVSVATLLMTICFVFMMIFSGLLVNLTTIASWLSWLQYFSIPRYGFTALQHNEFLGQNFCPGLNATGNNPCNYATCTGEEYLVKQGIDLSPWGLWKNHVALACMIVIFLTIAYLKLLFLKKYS
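test system = two drug-resistant human cell lines, ABCG2 and ABCB1 | amount = 3 million cells/mL final, two lines in 1:1 ratio | reagent = JC-1 transporter substrate | doses = one concentration, 6.6 µM final | incubation = 10 min at 25 °C | signal = flow cytometric JC-1 green MFI at 530 nm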
WT yeast gro inh: growth inhibition of WT strain, primary screen, mitochondrial fusion inhibitor project, WT and mutant strains, chemical genetic | AID 1362, 2008 | hit rate 2.1% among 190,000 | inhibition, % at 10 µM | mitochondrial fusion phenotypic screen; in the data active = inhibition above about 58%; tested in S. cerevisiae
Lmaj promast: Leishmania major promastigote growth inhibition, primary screen | hit rate 9% among 200,000 | Leishmania major promastigotes, resazurin fluorescence viability | inhibition, % at 10 µM | AID 1063, 2008; in the data active = inhibition above about 50%;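 note: promastigotes grown with compound for 44 hours at 28 °C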
* = called active by the depositor; x = no result given. Shown are actives, neighbours in structure and some others; about 12% of the full set was active somewhere.

SMILES	RAM inhibit	ABCB1 inh	ABCG2 block	WT yeast gro inh	Lmaj promast
CC(C)(C)NC(=S)Nc1ccc(Br)cc1	0.9	-2.3	2.4	19.9	10.1
Cc1ccc(S(=O)(=O)NCCSCc2ccccc2)cc1	0.8	0.3	-0.3	14.5	-3.5
CCN(CC)c1ccc(S(=O)(=O)N(CC)CC)cc1NC(=O)C1CCCC1	-0.1	0.9	4.5	13.9	61.0*
O=C1C2C(c3ccccc3)C=CC(c3ccccc3)C2C(=O)N1CCO (centres undefined)	x	x	x	1.6	-3.1
Cc1cc(C)c(C#N)c(Nc2ccc3c(c2)OCCO3)n1	0.3	0.4	2.6	6.8	-3.0
CN(C)c1ccc(/C=C/c2cc[n+]([O-])cc2)cc1	0.1	0.3	1.7	-10.3	-4.4
COc1ccc(-c2csc(N(CCCN(C)C)C(=O)c3cccs3)n2)cc1	0.2	6.4	39.8	-7.7	91.8*
O=C(Nc1nc(-c2ccccc2)cs1)C1c2ccccc2Oc2ccccc21	1.5	-0.4	-1.7	38.1	1.6
CCCC(=O)Nc1ccccc1-c1nnn(CC(=O)Nc2ccc(OC)cc2)n1	2.5	0.5	2.1	3.1	14.2
Cc1cc(C)c2c(N)c(C(=O)Nc3ncc(C)s3)sc2n1	1.2	-0.1	0.0	6.1	67.9*
O=C1CN(CC(=O)N2CCCCC2)c2ccccc2O1	0.7	0.3	1.3	-8.0	97.8*
Fc1ccccc1OCCCCCCN1CCCC1	-0.2	-0.1	-5.7	-7.6	98.0*
COc1cc(C#N)c(NC(=S)N2CCOCC2)cc1OC	1.7	0.5	2.6	-2.9	-13.3
Cc1ccccc1C(=O)Oc1ccc(Br)cc1C(=S)N1CCCC1	9.8*	1.1	2.9	3.5	27.4
COc1ccc(/C=N/NC(=O)c2cc(C34CC5CC(CC(C5)C3)C4)[nH]n2)cc1O	-0.3	-0.4	-0.9	8.8	89.5*
Cc1c(O)c2cccnc2[nH]c1=O	-0.1	1.2	4.6	-13.8	49.1
CCOC(=O)c1cnc2c(OC)cccc2c1N1CCN(c2ccccn2)CC1	-0.9	12.2	15.1	8.9	44.1
O=C(c1ccc(CS(=O)(=O)c2ccc(Br)cc2)o1)N1CCN(C2CCCCC2)CC1	2.7	0.9	5.9	-3.5	99.3*
C#CC(=O)N(c1cccc(OC)c1)C(C(=O)NC1CCCC1)c1cccs1 (centres undefined)	0.5	0.1	-0.1	-0.4	100.4*
Cn1c(Sc2ccc(Br)cc2)c(C=O)c2ccccc21	10.2*	0.6	1.9	-0.2	56.9*
CC(=O)Nc1ccc(NC(=O)c2ccccc2Sc2ccc([N+](=O)[O-])cc2Cl)cc1	6.5	0.6	0.9	-3.7	94.2*
O=C1N/C(=C\c2ccc(O)cc2)C(=O)c2ccccc21	6.3	-6.5	-3.1	14.7	100.3*
COc1ccc(-c2nnnn2-c2ccc(F)cc2F)cc1	0.8	0.5	0.5	-2.5	3.5
O=C(Nc1ccccc1)c1ccccc1OCc1cccc([N+](=O)[O-])c1	0.1	1.5	39.1	-10.1	54.6*
CCN(CC)C(=O)C1=C(C)NC(=S)NC1c1cccs1 (centres undefined)	0.4	0.6	2.4	-17.3	-6.6
SMILES	RAM inhibit	ABCB1 inh	ABCG2 block	WT yeast gro inh	Lmaj promast
O=[N+]([O-])c1ccc(CN2CCN(Cc3c[nH]c4ccccc34)CC2)cc1	0.9	0.1	0.8	3.6	83.2*
Fc1ccc(CO/N=C2\CCCc3nonc32)cc1	0.7	0.5	5.7	-0.4	2.3
CCOC(=O)C1(CCOc2ccccc2)CCN(Cc2ccc(CO)o2)CC1	0.0	0.1	0.6	-10.3	61.7*
CC(=O)/C(=C/N(C)C)C(=O)Nc1ccc(Cl)cc1Cl	2.0	-0.8	-4.2	21.2	-6.4
O=C(Nc1nc(-c2ccccc2)cs1)C1CCCCN1S(=O)(=O)c1ccccc1 (centres undefined)	1.9	2.7	20.1	18.7	93.3*
Cc1ccc(-c2csc(NC(=O)c3ccc(S(=O)(=O)N4CCc5ccccc54)cc3)n2)cc1	1.8	-0.2	0.2	5.0	100.0*
CC(C(=O)NC1CCCC1)N1CCN(Cc2ccccc2)CC1 (centres undefined)	-0.4	0.4	0.9	18.4	72.5*
CSc1nc(-c2ccccc2)nc(NC(C)=O)c1C(C)=O	3.9	0.4	4.3	-0.5	0.5
Cc1cc(C(=O)N/N=C/c2cc(Br)cc(Br)c2OC(=O)c2cccc(F)c2)n[nH]1	2.1	0.1	0.7	17.8	98.3*
O=C(C1CCCN(CCCc2ccccc2)C1)N1CCCCCC1 (centres undefined)	2.6	0.4	0.7	-9.0	71.0*
COc1ccc(/C=C(\CC(=O)O)c2nc3ccccc3o2)cc1	9.6*	0.8	7.8	-1.8	-17.2
O=C(CSc1nc2cc(Cl)ccc2s1)c1cc2ccccc2o1	9.4*	0.0	0.2	40.5	-4.7
Cc1c(C(=O)O)sc2nc(SCC(=O)Nc3ccc(S(=O)(=O)NC(C)(C)C)cc3)[nH]c(=O)c12	8.5*	-0.4	-1.1	-11.8	-8.7
COc1ccc([N+](=O)[O-])cc1NC(=O)CC(c1ccccc1)c1ccccc1	2.2	1.1	23.6	3.7	2.1
Cc1ccc(N(C(=O)Cn2nnc(-c3ccc(F)cc3)n2)C(C(=O)NC(C)(C)C)c2ccncc2)cc1 (centres undefined)	2.8	0.5	0.1	-2.1	10.3
O=C1NN=C(c2ccc(Br)cc2)CC1c1ccc(Cl)cc1 (centres undefined)	-0.1	3.6	9.6	58.0*	6.5
O=C(NCC1CCCO1)c1ccc(OC2CCN(C(=O)C3CC3)CC2)cc1 (centres undefined)	0.6	3.3	5.6	18.4	-5.0
CC1CC(C)CN(c2ccc(-n3cnnn3)cc2[N+](=O)[O-])C1 (centres undefined)	1.3	0.0	7.4	20.9	10.5
c1ccc(C(c2ccccc2)c2noc(CN3CCC(c4ccncc4)CC3)n2)cc1	0.9	0.2	2.0	23.4	90.2*
O=C1c2ccccc2CCC12N=NCC2c1ccc(Br)cc1 (centres undefined)	1.7	-0.1	0.8	68.2*	-7.5
O=C(COC(=O)c1ccc(CNS(=O)(=O)c2ccc(F)c(Cl)c2)cc1)NC1CCCCCCC1	3.6	-0.9	-4.4	10.8	-6.7
COCCNC(=O)c1ccc(N2CCCCC2)c(NS(=O)(=O)c2ccc(C)cc2)c1	2.0	2.6	13.6	12.4	21.8
COC(=O)CSc1nnc(CNC(=O)c2cc(OC)cc(OC)c2)n1-c1ccc(F)cc1	1.1	0.7	1.2	4.7	-5.9
CCN=C(NS(=O)(=O)c1ccc(Br)cc1)c1ccc(Cl)cc1	1.1	0.0	1.4	-2.4	13.4
O=C(c1ccc(Cn2c(=S)[nH]c3cc4c(cc3c2=O)OCO4)cc1)N1CCN(c2ncccn2)CC1	5.1	0.8	2.2	3.9	11.2
Cc1cccc(NC(=S)NC2CC3CCC(C2)N3Cc2ccco2)c1C (centres undefined)	2.2	1.6	14.4	6.1	90.0*

Compound activity as filed in PubChem.
